Values after ≈ are worked out from the molar mass of the structure shown. “Also recorded” adds a separate entry of the source.
Assays:
E. coli Δ7 prrn WT = assay: Growth inhibition of E. coli Δ7 prrn WT; format: cell-based; conditions: for antibacterial activity in words: E. coli Δ7 prrn WT compared with A1408G and G1491U strains
AAC(6′)-Ib′ = assay: Relative initial rate of AME reaction, AAC; format: biochemical
ribosome = conditions: cited from earlier work
[1] = tested on: control (WT) E. coli ribosomes; assay: EF-G-dependent translocation inhibition; format: biochemical; conditions: in vitro, WT (and A1408G) ribosomes
[2] = tested on: mutant A1408G E. coli ribosomes; assay: EF-G-dependent translocation inhibition; format: biochemical; conditions: read-out: Translocation inhibition IC50, A1408G
How it was run: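 Ribosomes purified from the corresponding Δ7 prrn E. coli strain carrying A1408G. The extent of EF-G-dependent translocation was measured by toeprinting across various concentrations of the test aminoglycoside. IC50 was obtained by fitting the data to the Hill equation.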

E. coli TolC (O) = assay: Antibacterial MIC, E. coli TolC; format: cell-based; conditions: Escherichia coli
E. coli Δ7 prrn A1408G = assay: Growth inhibition of E. coli Δ7 prrn A1408G; format: cell-based; conditions: Escherichia coli
E. coli Δ7 prrn G1491U = assay: Growth inhibition of E. coli Δ7 prrn G1491U; format: cell-based; conditions: Escherichia coli

CCCCSCC1OC(OC2C(N)CC(N)C(OC3OC(CN)C(O)CC3N)C2O)C(O)C(N)C1O (stereo not shown) [3a]
antibacterial activity in words (E. coli Δ7 prrn WT): biological activity indistinguishable from TOB

CC(C)(C)c1ccc(SCC2OC(OC3C(N)CC(N)C(OC4OC(CN)C(O)CC4N)C3O)C(O)C(N)C2O)cc1 (stereo not shown) [3s]
antibacterial activity in words (E. coli Δ7 prrn WT): virtually inactive

CCCCCCSCC1OC(OC2C(N)CC(N)C(OC3OC(CN)C(O)CC3N)C2O)C(O)C(N)C1O (stereo not shown) [3b]
antibacterial activity in words (E. coli Δ7 prrn WT): virtually inactive; also recorded: antibacterial activity is completely lost

CCCCCCCCCCCCCCSC[C@H]1O[C@H](O[C@@H]2[C@@H](O)[C@H](O[C@H]3O[C@H](CN)[C@@H](O)C[C@H]3N)[C@@H](N)C[C@H]2N)[C@H](O)[C@@H](N)[C@@H]1O [3f]
antibacterial activity in words (E. coli Δ7 prrn WT): indistinguishably strong antibacterial activity | relative initial rate, normalized to TOB (AAC(6′)-Ib′): > 200% | inhibition of in vitro translation in words (ribosome): fails to inhibit in vitro translation

CCCCCCCCCCSC[C@H]1O[C@H](O[C@@H]2[C@@H](O)[C@H](O[C@H]3O[C@H](CN)[C@@H](O)C[C@H]3N)[C@@H](N)C[C@H]2N)[C@H](O)[C@@H](N)[C@@H]1O [3d]
inhibition of translocation in words [1]: failed to inhibit translocation | antibacterial activity in words (E. coli Δ7 prrn WT): lower activity with little-to-no h44-dependence

CCCCCCCCCCCCCCCCSCC1OC(OC2C(N)CC(N)C(OC3OC(CN)C(O)CC3N)C2O)C(O)C(N)C1O (stereo not shown) [3g]
antibacterial activity in words (E. coli Δ7 prrn WT): indistinguishably strong antibacterial activity

NCC1OC(OC2C(N)CC(N)C(OC3OC(CSc4cccc(F)c4)C(O)C(N)C3O)C2O)C(N)CC1O (stereo not shown) [3y]
IC50 [2]: 210 µM

CCCCCCCCCCCCCCCCCCSC[C@H]1O[C@H](O[C@@H]2[C@@H](O)[C@H](O[C@H]3O[C@H](CN)[C@@H](O)C[C@H]3N)[C@@H](N)C[C@H]2N)[C@H](O)[C@@H](N)[C@@H]1O [3h]
inhibition of translocation in words [1]: failed to inhibit translocation

NC[C@H]1O[C@H](O[C@H]2[C@H](O)[C@@H](O[C@H]3O[C@H](CO)[C@@H](O)[C@H](N)[C@H]3O)[C@H](N)C[C@@H]2N)[C@H](N)C[C@@H]1O [TOB, tobramycin]
IC50 [2]: 700 µM | MIC (E. coli TolC (O)): > 150 µg/mL | MIC (E. coli Δ7 prrn WT; Escherichia coli): 18.8 µg/mL (≈ 40.2 µM) | MIC (E. coli Δ7 prrn A1408G): > 150 µg/mL | MIC (E. coli Δ7 prrn G1491U): > 150 µg/mL

NC[C@H]1O[C@H](O[C@H]2[C@H](O)[C@@H](O[C@H]3O[C@H](CSc4ccccc4F)[C@@H](O)[C@H](N)[C@H]3O)[C@H](N)C[C@@H]2N)[C@H](N)C[C@@H]1O [3x]
inhibition of translocation in words [1]: notably poorer inhibitors of translocation | IC50 [2]: 310 µM

CCCCCCCCCCCCSC[C@H]1O[C@H](O[C@@H]2[C@@H](O)[C@H](O[C@H]3O[C@H](CN)[C@@H](O)C[C@H]3N)[C@@H](N)C[C@H]2N)[C@H](O)[C@@H](N)[C@@H]1O [3e]
inhibition of translocation in words [1]: fails to inhibit translocation | antibacterial activity in words (E. coli Δ7 prrn WT): lower activity with little-to-no h44-dependence

COc1ccccc1SC[C@H]1O[C@H](O[C@@H]2[C@@H](O)[C@H](O[C@H]3O[C@H](CN)[C@@H](O)C[C@H]3N)[C@@H](N)C[C@H]2N)[C@H](O)[C@@H](N)[C@@H]1O [3u]
inhibition of translocation in words [1]: notably poorer inhibitors of translocation | IC50 [2]: 620 µM
